assay: Toxicity liver stage against HepG2, at 10uM; assay type: cell-based; design: test concentration 10 uM, cell line HepG2-A16-CD81EGFP; conditions: human, HepG2-A16-CD81EGFP cells; read-out: INHIBITION
Procedure, shortened: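 Uninfected HepG2-A16-CD81EGFP cells, 3 × 10^3 per well, 1536-well, plated on prespotted compound at 10 μM final, parasite-free screening media added to match infected plates; puromycin 10 μM positive, DMSO 0.5% negative; run in parallel with 48 h PbLuc assay at 37 °C, 5% CO2; viability by CellTiter-Glo luminescence, normalized to controls.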

Compound	cytotoxicity at 10 µM
CCOC(=O)N1CCN(C(=O)CCn2cccc2)CC1	5.62%
COc1ccc2c(c1)c(C(=O)Nc1nnn[nH]1)cn2C	-1.33%
CCCS(=O)(=O)NCCn1ccc(-c2cccs2)n1	5.55%
CC(=O)NCC(=O)N1CCc2c(CN(C)C)nn(C(C)C)c2C1	-4.94%
Cc1cc(C(=O)N2C[C@@H]3CN(S(C)(=O)=O)CCO[C@@H]3C2)c(C)o1	-3.49%
CCC(C)[C@H](NC(=O)c1cc(Br)ccc1-n1cnnn1)C(=O)OC (stereo not given in full)	2.58%
Cn1cccc1C(CNC(=O)c1ccc(F)cc1F)N1CCCCCC1 (stereo not given)	2.19%
CCN1CC2(CC1=O)CN(C(C)=O)CCN(C(=O)c1ccco1)C2 (stereo not given)	-8.92%
CC(C)NC(=O)c1ccn(COc2c(Cl)cccc2Cl)n1	7.44%
Cc1cccc2c1ccn2CC(=O)O	9.49%
Cc1cccc(C(=O)Nc2c(C(=O)N(C)C)nn(C)c2C)c1	7.58%
Cc1ccc(C(=O)Nc2c(C(=O)N(C)C)nn(C)c2C)cc1C	11.8%
Cc1ccc(C2(C(=O)NCCCn3cccn3)CCOCC2)cc1	9.73%
Cc1cc(Nc2ccc(F)cn2)cc(C2CCCN2)n1 (stereo not given)	0.0453%
Cc1cc2ccccc2n1CCC(=O)N1CCN(C)CC1C(N)=O (stereo not given)	-1.04%
COc1cc(CCC(=O)N2CCC(c3cc4ncc(C)nc4[nH]3)C2)on1 (stereo not given)	1.92%
Cc1ccc(CN2CCCC(c3cnccn3)C2)s1 (stereo not given)	2.46%
Cc1cc(C)nc(N2CCCC2c2[nH]ncc2C(=O)N(C)C)n1 (stereo not given)	-1.51%
Cc1noc(-c2c[nH]nc2C2CCCN2C(=O)c2ccccc2)c1C (stereo not given)	-8.77%
Cc1cncc(C2CCCN2CC(N)=O)n1 (stereo not given)	-5.3%
CC(=O)N1CCC(C)(c2cc[nH]n2)CC1	-4.07%
Nc1nc(C2CCN(C(=O)c3cscn3)CC2)cs1	3.32%

Compound	cytotoxicity at 10 µM
CCC1COCCN1C(=O)CNC(=O)c1ccsc1 (stereo not given)	4.53%
Cc1n[nH]cc1CNCC1(c2ccccc2Cl)CCOCC1	8.16%
CC(C)CN1CCC(NC(=O)N(C)Cc2csc3ccccc23)CC1	-52.9%
COCCOc1ncccc1C(=O)N(C)c1ccc(OC)nc1	-44.4%
CCN1CCN(C2CCN(Cc3ccc(Cl)s3)CC2)C1=O	13.1%
CCCN(C(=O)c1ccc(-n2ccnn2)cc1)c1cccnc1	13.8%
CC1CCCN(C(=O)c2occc2COc2cccc(C#N)c2)C1 (stereo not given)	4.57%
CCNC(=O)CCS(=O)(=O)Cc1ccn(-c2cccc(F)c2)n1	11.1%
Cc1nccn1C1CCCN(C(=O)CCc2nc(C(C)C)no2)C1 (stereo not given)	-6.27%
Cc1cc(C)n(-c2cncc(NCCNC(=O)C(C)(C)C)n2)n1	1.36%
Cc1ncsc1CN(C)Cc1cc2c(cc1OC(F)F)OCO2	6.22%
CC(NCc1cc2cc(F)ccc2o1)c1nnc2n1CCCC2 (stereo not given)	-7.93%
c1csc(-c2noc(CN3CCc4c(ncn4C4CC4)C3)n2)c1	5.93%
CC(=O)NS(=O)(=O)c1ccc(F)cc1C(F)(F)F	1.25%
CC(C)N(CCS(C)(=O)=O)Cc1csc(Cc2ccc(Cl)cc2)n1	-40.6%
Cn1nc(Br)c2c(NCCNc3ncccn3)ncnc21	11.3%
COCCNc1ccccc1CNC(=O)C1CCCOC1 (stereo not given)	-8.3%
CCC(C)n1cnc(S(=O)(=O)N(C)c2cccnc2N(C)C)c1 (stereo not given)	-3.08%
CCc1nsc(N2CCCN(C(=O)c3ccc(CC)o3)CC2)n1	7.76%
Cc1cnn(C2CN(Cc3nnc(Cc4ccccc4)o3)C2)c1	4.4%
CN(Cc1cccs1)S(=O)(=O)c1ccc(C(F)(F)F)nc1	-5.68%
Cc1nc(NC(=O)C(C)S(C)(=O)=O)sc1Cc1ccc(F)cc1 (stereo not given)	4.52%

Compound	cytotoxicity at 10 µM
CC1CCCN(c2ccccc2OCC(=O)N2CCOCC2)C1 (stereo not given)	-22.3%
CC(NCC(=O)N(C)C1CC1)c1ccc(S(C)(=O)=O)c(F)c1 (stereo not given)	6.27%
Clc1ccc(CN2CCCC(Cn3cncn3)C2)c2ncccc12 (stereo not given)	-13.7%
Cc1cccc(-n2cc(C(=O)N3CCn4c(C)nnc4C3)nn2)c1	-10.1%
CCN(CC)C(=O)CCc1c(C)nc2cc(O)nn2c1C	0.33%
Cc1ccc(N2CCCC3(CCN(C(=O)NC4CCCC4)C3)C2)nn1 (stereo not given)	-114%
CCO[C@H]1CC[C@H]2[C@H]1OCCN2C(=O)COc1ccccc1	-94%
COCCC(=O)N1CCC2(COCc3cnc(N4CCOCC4)nc32)C1 (stereo not given)	2.21%
O=C(NCC1CC1)[C@H]1C[C@H]2OCC[C@H]2N(Cc2ccsc2)C1	2.47%
CN1CCC(n2nc(CC3CC3)nc2-c2ccc(F)cc2Cl)CC1	-1.84%
CCNc1ncc(CN(CCN(C)C)Cc2ccc(C)s2)cn1	-46.1%
Cc1noc(-c2ccc(Oc3cccc(CN4CCCC4)c3F)nc2)n1	-6.03%
CN(C)CCN1CC2(CCC1=O)CCN(C(=O)c1ccn(C)n1)CC2	-11%
CC(C)CN(Cc1ccc(-n2cncn2)cc1)Cc1ccccn1	8.57%
Cc1cc(C)c(C(=O)N2CCCC(O)(CN3CCCC3)C2)cc1C (stereo not given)	8.4%
CC(C)(C)c1ccn(C2(C(=O)O)CCN(c3ccncc3F)CC2)n1	-0.423%
Cn1ccnc1C1CCN(S(=O)(=O)c2ccc3c(c2)OCCO3)CC1	-13.5%
COc1ccc(C(=O)N2C[C@@H](CN3CCCC3)[C@@H](CO)C2)c(C)c1	-7.21%
Cc1ccc(NC2CCCN(C3Cc4ccccc4C3)C2)nn1 (stereo not given)	-2.38%
CN(Cc1ccc(-n2cccn2)cc1)C(=O)CCC(F)(F)F	-3.67%
Cn1cccc1C(=O)N1CCC2(CC1)c1nc[nH]c1CCN2S(C)(=O)=O	-0.359%
CC(C)c1cc(C2CCN(C(=O)Cn3cnnn3)CC2)[nH]n1	8.04%

Compound	cytotoxicity at 10 µM
COCCC1(CO)CCCN(CCCc2ccccc2)C1 (stereo not given)	-1.4%
COc1ccc(CCC2CCCN(C(=O)c3cnc(N)nc3C)C2)cc1 (stereo not given)	1.14%
O=C(CCc1nc(Cl)n[nH]1)NC1CCCN(C2Cc3ccccc3C2)C1 (stereo not given)	-18.9%
Cc1nc(N2CCN(C)CC2)ncc1C(=O)N1C[C@@H](C)[C@@](C)(O)C1	2.32%
O=C(CCC1CCCN(C(=O)CCN2CCCCO2)C1)N1CCCC1 (stereo not given)	2.11%
CCO[C@H]1CN(C)C[C@@H]1NC(=O)c1cc(C)nc2c(C)c(C)ccc12	1.64%
CN(Cc1cc[nH]n1)C(C(=O)O)c1ccc(Cl)cc1 (stereo not given)	0.595%
CCCNC(=O)C(C)Oc1ccccc1 (stereo not given)	-6.68%
COc1ccc2c(c1)OCC(CNC(=O)CCc1c(C)n[nH]c1C)C2 (stereo not given)	-48.5%
Nc1cc(C(=O)N2CCCC3(C=Cc4ccccc4O3)CC2)ccn1 (stereo not given)	13.7%
Cc1cccc2cc(CN3CCCN4CCC[C@H]4C3)c(=O)[nH]c12	2.67%
c1ccc(OCCN2CCN(c3ncnc4[nH]ccc34)CC2)cc1	8.64%
CCC(Nc1nc(C)nc2c1cnn2C)c1ncnn1CC (stereo not given)	-7.17%
CC(C)OC(=O)c1ccc(Cl)c(NC(=O)NCCN2CCOCC2)c1	-54.4%
Cc1ncc(C(=O)N2CCCN(Cc3ccccc3F)CC2)c(O)n1	0.903%
Cc1cc(C)c2nc(CN3CCC(N4CCOCC4)CC3)cc(O)c2c1	-0.173%
CN(Cc1cccc2cnccc12)C(=O)CCc1n[nH]c2c1CCCC2	-7.27%
COCc1cn(C2CCN(C(=O)Cc3ccsc3)CC2)nn1	-4.2%
Cc1cnn(CCCNC(=O)CCC2CCCCN2C)c1 (stereo not given)	-7.32%
c1ccc(CCn2cc(-c3nc(CN4CCOCC4)no3)nn2)cc1	1.85%
Cc1cnn(C(C)C2CC2)c1NC(=O)c1ccncc1 (stereo not given)	-8.48%
Cc1cc(C(=O)N2CCCC(C)C2)ccc1NCc1nc(C2CC2)no1 (stereo not given)	-8.38%

Compound	cytotoxicity at 10 µM
Cc1ncsc1C(=O)NCCNc1ncccn1	1.76%
Cc1noc(C)c1CN(C)C(=O)c1ccc(C(N)=O)nc1	-4.24%
CCc1nc(C(=O)N2CCN(C)CC2)nn1-c1ccccc1Cl	2.1%
Cc1nc(CN2CCCC(Cn3cncn3)C2)no1 (stereo not given)	4.34%
O=C(Cn1cc(-c2ccccc2)cn1)NC(C1CC1)C1CC1	-5%
CCN(CCNC(=O)c1cccnc1OCCOC)C1CC1	-0.966%
c1cc2n(n1)CC(CNCc1ccc(OCC3CC3)nc1)CN2 (stereo not given)	-3.97%
Cc1nc(C)c(C(=O)NCCNC(=O)c2ccc(F)cc2F)s1	-5.55%
COc1ccccc1CCNC(=O)CN1CCCC1c1noc(C)n1 (stereo not given)	-3.81%
CN(C)c1cc2c(nn1)CCN(C(=O)C1CCc3ccccc31)C2 (stereo not given)	-12.2%
CC(=O)Nc1nc(CN2CCCC2c2cnn(C)c2)cs1 (stereo not given)	-11.8%
FC(F)(F)c1ccc(-c2cnc(C3CCCN3)cn2)cc1 (stereo not given)	-1.12%
Cc1ncc(C(=O)N2CCOC(C(=O)N3CCCCCC3)C2)c(C)n1 (stereo not given)	3.67%
Cc1occc1C(=O)N1C[C@H](Oc2ccccn2)[C@H]2OCCC[C@H]21	-110%
CC(C)CC(=O)NC1CC2(CCN(CCF)CC2)Oc2ccccc21 (stereo not given)	1.08%
COc1ccc(CN2C[C@H]3CCC[C@@H](CN(C)C)[C@H]3C2)cn1	4.65%
CC(C)COCC1CN(C(=O)c2cscn2)Cc2ncn(C)c21 (stereo not given)	-109%
Cc1cccc(CN2CCS(=O)(=O)[C@@H]3CCN(C(=O)C4CC4)CC[C@@H]32)n1	-3.64%
O=C(O)c1c(-c2ccncc2)ncc2c1CCN(CC1CCOC1)C2 (stereo not given)	-100%
COCC1CN(S(=O)(=O)c2ccc(C)cc2)Cc2c1cnn2C (stereo not given)	-5.37%
CN(C)C(=O)CN1CCOCC2(CCN(CC3CCOCC3)CC2)C1	8.55%
Cn1ncc2c(N[C@@H]3C[C@H]4CC[C@@H]3C4)nc(-c3ccncc3)nc21	5.89%
